Holding throughout (format): nucleic-acid assay
For test [1], the system named is Nucleic Acid. Description: Association constant for binding to AATT duplex. In outline: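 Fluorometric equilibrium titration at 20 °C in 50 mM Tris, 100 mM NaCl, pH 7.5. The fluorescence increase was fitted to the quadratic binding equation, with dilution corrected.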
The test system of test [2] is Nucleic Acid. Description: Kinetically Defined Association Constant for 28-mer AATT hairpin. A digest of the protocol:
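Stopped-flow fluorescence at 20 °C, pH 7.5 (50 mM Tris, 0.1 M NaCl). 2 nM dye was mixed with excess 28-mer AATT hairpin, with excitation at 366 nm and emission through a 418 nm cutoff filter. Inverse time constants from monoexponential traces versus concentration gave kon. koff came from dissociation with excess poly[d(A-5BrU)]. Kkin = kon/koff.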

Test [3] deals with Nucleic Acid. Description: Association constant for binding to AATT 28-mer AATT hairpin. In outline: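 Fluorometric equilibrium titration at 20 °C in 50 mM Tris, 100 mM NaCl, pH 7.5. A fixed 0.7-1.6 nM dye in a silanized quartz cuvette was titrated with excess 28-mer T4-looped AATT hairpin (3.54 μM stock). The rise in fluorescence was fitted to the quadratic binding equation, with dilution taken into account. Above about 4 × 10^9 M^-1, dye concentration was an extra fitting parameter.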

Regarding `CN1CCN(c2ccc3[nH]c(-c4ccc5[nH]c(-c6ccc(O)cc6)nc5c4)nc3c2)CC1`, the Ka with Nucleic Acid [1] turned out to be 4.1e-08 M⁻¹; in the test with Nucleic Acid [3], 5.2e-08 M⁻¹. This compound came in with a Kkin with Nucleic Acid [2] of 5.9e-08 M⁻¹.

For the origin of these results see ChEMBL document CHEMBL1134542, “Experimental precedent for the need to involve the primary hydration layer of DNA in lead drug design” (J Med Chem, 2001).
